From ChEMBL document CHEMBL5149984, “Discovery of HN37 as a Potent and Chemically Stable Antiepileptic Drug Candidate” (J Med Chem, 2021)
pIC50: −log10 of the molar value.

Key:
Cytochrome P450 3A4 = Cytochrome P450 3A4 (Homo sapiens, UniProt P08684); test: Time dependent inhibition of human liver microsome CYP3A4 preincubated for 0.5 hrs in presence or absence of NADPH followed by midazolam addition by LC-MS/MS method; assay type: ADME, microsomes
Procedure, shortened: (§1)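 Human liver microsomes preincubated 0.5 h with 0.10–50 μM test compound, with or without NADPH, then CYP-specific probe substrate added and incubation continued. Metabolite measured by LC-MS/MS; % activity remaining relative to no-compound control; IC50 fitted by Probit model. For CYP3A4, midazolam 1′-hydroxylation and testosterone 6β-hydroxylation were read separately.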

CYP1A2 = CYP1A2 (Homo sapiens, UniProt P05177); test: Inhibition of human liver microsome CYP1A2 at 0.10 to 50 uM preincubated with NADPH for 0.5 hrs followed by substrate addition by LC-MS/MS method relative to control; assay type: ADME; conditions: liver microsomes, dose 0.1-50 µM
[1] = molecular target: T1, Potassium voltage-gated channel subfamily KQT member 1 (Homo sapiens, UniProt P51787); test: Agonist activity at human KCNQ1 channel expressed in CHO cells assessed as shift of half voltage of maximal activation at 0.1 uM by patch clamp method; assay type: cell-based
T1 sequence (P51787 whole entry): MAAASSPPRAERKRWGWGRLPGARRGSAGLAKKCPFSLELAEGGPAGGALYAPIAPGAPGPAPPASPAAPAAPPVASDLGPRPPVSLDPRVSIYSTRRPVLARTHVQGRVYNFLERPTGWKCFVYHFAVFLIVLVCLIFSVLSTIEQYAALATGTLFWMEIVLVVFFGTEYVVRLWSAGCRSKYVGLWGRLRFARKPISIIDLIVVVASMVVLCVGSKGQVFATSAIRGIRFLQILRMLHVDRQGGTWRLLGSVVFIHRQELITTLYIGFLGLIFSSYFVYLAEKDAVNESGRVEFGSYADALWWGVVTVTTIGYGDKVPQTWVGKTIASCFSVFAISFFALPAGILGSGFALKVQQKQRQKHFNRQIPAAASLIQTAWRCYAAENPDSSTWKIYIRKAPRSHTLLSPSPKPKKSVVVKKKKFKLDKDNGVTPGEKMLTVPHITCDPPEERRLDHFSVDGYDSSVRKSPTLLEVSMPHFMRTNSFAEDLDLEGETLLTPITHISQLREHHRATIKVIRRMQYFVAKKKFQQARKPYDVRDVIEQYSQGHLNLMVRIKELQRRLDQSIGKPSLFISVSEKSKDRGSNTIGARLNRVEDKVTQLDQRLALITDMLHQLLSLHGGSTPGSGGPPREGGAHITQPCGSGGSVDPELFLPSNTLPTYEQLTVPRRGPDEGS
Procedure, shortened: (§2)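 Whole-cell patch clamp at room temperature on CHO cells (DMEM/F12, 10% FBS) transiently co-transfected with EGFP and hKCNQ1, rKCNQ2, rKCNQ3 A278T, hKCNQ4 or hKCNQ5; KCNQ2/3 at 1:1 cDNA ratio. Pipette solution 145 mM KCl, 5 mM MgATP, pH 7.3; bath 140 mM NaCl, 5 mM KCl, pH 7.4, under perfusion. V1/2 from Boltzmann fits; I/I0 is current amplitude with versus without compound; n = 4−6.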

[2] = Drug concentration in Kunming mouse brain at 5 mg/kg; assay type: ADME, organism-based; conditions: in vivo, read-out: Ct
Procedure, shortened: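 Male KM mice (18−24 g) fasted 12 h before and 2 h after dosing, given 5 mg/kg orally in 5% DMSO/5% Tween 80/90% normal saline (n = 3 per time point). Aortic blood taken at 0.25–24 h and whole brain collected. Acetonitrile extraction with internal standard, then LC−MS/MS. Bioavailability calculated against the 2 mg/kg i.v. arm.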

[3] = Cmax in Sprague-Dawley rat at 20 mg/kg, po measured upto 24 hrs by LC-MS/MS method; assay type: ADME, organism-based; set-up: time < 24 hrs, dose 20 mg/kg, route po; conditions: in vivo
Procedure, shortened: (§3)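 Male SD rats (180−220 g) dosed orally at 2, 6 or 20 mg/kg in escalating fashion, handled as in the mouse study: 12 h fast, acetonitrile extraction of plasma, LC−MS/MS quantification. AUC0−t by trapezoidal method to the last measurable concentration.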

CHO [4] = test: Agonist activity at rat KCNQ3 A278T mutant expressed in CHO cells assessed as shift of half voltage of maximal activation at 0.1 uM by patch clamp method; assay type: cell-based; conditions: filed as agonist; procedure, shortened: as §2
[5] = Tmax in Sprague-Dawley rat at 2 mg/kg, po measured upto 24 hrs by LC-MS/MS method; assay type: ADME, organism-based; conditions: in vivo
Procedure, shortened: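 Male SD rats (180–220 g) dosed orally at 2, 6 and 20 mg/kg, handled like the mice: fasting, 5% DMSO/5% Tween 80/saline vehicle, acetonitrile extraction, LC-MS/MS of plasma. In a separate set at 6 mg/kg p.o., blood and brain were sampled together.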

[6] = molecular target: Potassium voltage-gated channel subfamily KQT member 5 (Homo sapiens) (UniProt Q9NR82); test: Agonist activity at human KCNQ5 channel expressed in CHO cells assessed as shift of half voltage of maximal activation at 0.1 uM by patch clamp method; assay type: cell-based; conditions: filed as agonist; procedure, shortened: as §2
[7] = Cmax in Kunming mouse brain at 5 mg/kg, po measured upto 24 hrs by LC-MS/MS method; assay type: ADME, organism-based; set-up: dose 5 mg/kg, time < 24 hrs, route po
Procedure, shortened: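 KM male mice (18−24 g), fasted 12 h before and 2 h after dosing. HN37 given orally at 5 mg/kg in 5% DMSO/5% Tween 80/90% saline, or iv at 2 mg/kg after dilution in saline with 1% Tween 80; n = 3 per time point. Blood sampled 0.25–24 h (from 0.083 h after iv); whole brain taken after oral dosing. Plasma and brain extracted with acetonitrile, quantified by LC−MS/MS; AUC0−t by trapezoidal method.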

[8] = Clearance in Kunming mouse plasma at 2 mg/kg, iv measured upto 24 hrs by LC-MS/MS method; assay type: ADME, organism-based
Procedure, shortened: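 Male KM mice fasted 12 h before and 2 h after iv dosing at 2 mg/kg (oral formulation of 5% DMSO/5% Tween 80/saline diluted with saline containing 1% Tween 80); n = 3 per time point. Blood from the retro-orbital venous plexus at 0.083–24 h; plasma extracted with acetonitrile plus internal standard and analysed by LC−MS/MS.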

Cytochrome P450 2C8 = Cytochrome P450 2C8 (Homo sapiens, UniProt P10632); test: Time dependent inhibition of human liver microsome CYP2C8 preincubated for 0.5 hrs in absence of NADPH followed by substrate addition by LC-MS/MS method; assay type: ADME, microsomes; procedure, shortened: as §1
[9] = Neurotoxicity in Kunming mouse assessed as motor impairment rate at 200 mg/kg, po after 1 hr by rotarod test; assay type: toxicity, organism-based; conditions: in vivo
Procedure, shortened: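 Male KM mice dosed intragastrically with compound freshly suspended in 0.5% CMC-Na. Rotarod performance scored 1 h after dosing as the fraction of animals showing motor impairment. Fisher's exact test versus vehicle; TD50 from nonlinear dose−response fit.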

[10] = AUC(0 to t) in Sprague-Dawley rat at 2 mg/kg, po measured upto 24 hrs by LC-MS/MS method; assay type: ADME, organism-based; set-up: dose 2 mg/kg, time < 24 hrs, route po; conditions: in vivo; procedure, shortened: as §3
CHO [11] = test: Agonist activity at rat KCNQ3 A278T mutant expressed in CHO cells assessed as shift of half voltage of maximal activation at 10 uM by patch clamp method; assay type: cell-based; conditions: filed as agonist; procedure, shortened: as §2

Chain of Cytochrome P450 3A4 (P08684 whole entry): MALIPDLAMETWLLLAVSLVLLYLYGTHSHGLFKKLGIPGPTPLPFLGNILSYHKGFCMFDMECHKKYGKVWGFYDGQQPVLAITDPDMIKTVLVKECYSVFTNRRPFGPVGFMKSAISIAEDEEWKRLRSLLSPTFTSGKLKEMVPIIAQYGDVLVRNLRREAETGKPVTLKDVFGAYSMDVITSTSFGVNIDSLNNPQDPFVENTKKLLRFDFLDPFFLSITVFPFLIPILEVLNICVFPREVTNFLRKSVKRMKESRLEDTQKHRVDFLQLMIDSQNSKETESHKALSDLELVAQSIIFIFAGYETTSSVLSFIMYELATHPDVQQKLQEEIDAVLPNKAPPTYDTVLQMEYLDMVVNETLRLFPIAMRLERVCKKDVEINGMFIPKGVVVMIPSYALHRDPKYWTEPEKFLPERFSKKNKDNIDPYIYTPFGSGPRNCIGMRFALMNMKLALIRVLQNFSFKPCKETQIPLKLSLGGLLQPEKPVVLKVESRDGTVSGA
Chain of Potassium voltage-gated channel subfamily KQT member 5 (Homo sapiens) (Q9NR82 whole entry): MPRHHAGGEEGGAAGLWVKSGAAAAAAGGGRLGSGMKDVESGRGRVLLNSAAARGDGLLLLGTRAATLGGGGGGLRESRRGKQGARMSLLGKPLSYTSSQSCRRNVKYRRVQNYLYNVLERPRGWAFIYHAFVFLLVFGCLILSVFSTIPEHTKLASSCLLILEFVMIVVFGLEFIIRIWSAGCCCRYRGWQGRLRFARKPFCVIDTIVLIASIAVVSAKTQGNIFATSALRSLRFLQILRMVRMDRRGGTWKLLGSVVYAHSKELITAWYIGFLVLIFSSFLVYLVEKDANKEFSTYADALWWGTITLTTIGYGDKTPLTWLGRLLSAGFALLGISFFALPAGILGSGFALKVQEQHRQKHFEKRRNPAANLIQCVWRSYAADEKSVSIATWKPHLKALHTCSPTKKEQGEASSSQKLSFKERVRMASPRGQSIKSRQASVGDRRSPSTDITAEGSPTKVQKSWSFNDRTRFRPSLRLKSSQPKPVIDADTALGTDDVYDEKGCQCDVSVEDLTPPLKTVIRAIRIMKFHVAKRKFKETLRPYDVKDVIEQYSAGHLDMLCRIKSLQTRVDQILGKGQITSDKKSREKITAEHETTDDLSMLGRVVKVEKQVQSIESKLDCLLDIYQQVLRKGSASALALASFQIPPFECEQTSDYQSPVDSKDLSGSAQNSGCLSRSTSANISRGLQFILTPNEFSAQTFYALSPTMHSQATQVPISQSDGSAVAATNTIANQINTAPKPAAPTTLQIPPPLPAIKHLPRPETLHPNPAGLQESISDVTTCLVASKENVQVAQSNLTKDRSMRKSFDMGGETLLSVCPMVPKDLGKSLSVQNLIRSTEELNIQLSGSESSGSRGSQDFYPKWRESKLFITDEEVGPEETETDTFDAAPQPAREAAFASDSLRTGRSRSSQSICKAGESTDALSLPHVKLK
Chain of Cytochrome P450 2C8 (P10632 whole entry): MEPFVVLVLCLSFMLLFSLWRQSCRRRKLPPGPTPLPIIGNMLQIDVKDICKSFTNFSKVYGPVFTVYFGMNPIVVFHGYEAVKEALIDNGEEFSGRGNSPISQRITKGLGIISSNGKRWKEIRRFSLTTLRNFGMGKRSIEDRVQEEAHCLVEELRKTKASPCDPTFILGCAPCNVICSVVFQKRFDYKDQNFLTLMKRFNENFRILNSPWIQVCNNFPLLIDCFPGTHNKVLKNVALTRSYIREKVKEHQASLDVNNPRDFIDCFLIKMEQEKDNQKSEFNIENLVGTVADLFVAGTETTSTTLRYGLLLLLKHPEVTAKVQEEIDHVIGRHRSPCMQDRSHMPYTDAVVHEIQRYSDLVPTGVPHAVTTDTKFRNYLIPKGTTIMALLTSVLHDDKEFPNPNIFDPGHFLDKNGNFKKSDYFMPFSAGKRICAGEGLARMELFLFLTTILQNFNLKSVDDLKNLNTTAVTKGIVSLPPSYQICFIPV
Chain of CYP1A2 (P05177 whole entry): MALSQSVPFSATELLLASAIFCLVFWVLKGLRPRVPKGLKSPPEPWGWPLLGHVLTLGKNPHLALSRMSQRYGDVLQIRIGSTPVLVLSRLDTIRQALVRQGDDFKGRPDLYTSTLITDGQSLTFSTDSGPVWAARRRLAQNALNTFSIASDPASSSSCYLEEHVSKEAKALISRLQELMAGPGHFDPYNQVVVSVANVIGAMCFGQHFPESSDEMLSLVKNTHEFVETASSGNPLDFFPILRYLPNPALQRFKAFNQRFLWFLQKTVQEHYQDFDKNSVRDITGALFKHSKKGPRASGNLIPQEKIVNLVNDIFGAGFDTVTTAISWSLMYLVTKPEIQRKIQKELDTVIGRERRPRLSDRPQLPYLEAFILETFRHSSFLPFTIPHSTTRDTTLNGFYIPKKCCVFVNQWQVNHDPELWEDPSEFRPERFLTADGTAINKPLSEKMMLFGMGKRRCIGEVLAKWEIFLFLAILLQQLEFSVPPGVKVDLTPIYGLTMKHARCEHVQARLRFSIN

## C#CCN(Cc1ccc(F)cc1)c1cc(C)c(NC(=O)OC)c(C)c1
Cytochrome P450 3A4
  pIC50: < 4.30
CYP1A2
  inhibition at 0.5 h, up to 50 µM: < 25%
[1]
  Activity: -5.47 mV
[2]
  concentration: 120 nM
[3]
  Cmax: 323 ng/mL
CHO [4]
  Activity: -43.1 mV
[5]
  Tmax: 30 min
[6]
  Activity: -9.03 mV
[7]
  Cmax: 263 ng/mL
[8]
  clearance: 61.3 mL/min/kg
Cytochrome P450 2C8
  pIC50: 3.65
[9]
  Activity: 100%
[10]
  AUC(0-t) at 24 h: 247 ng·h/mL

## CCOC(=O)Nc1ccc(NCc2ccc(F)cc2)cc1N [EZOGABINE]
CHO [11]
  Activity: -46.8 mV
